HIV Env fusion = blocks HIV Env-driven cell-cell fusion | HeLa-JRFL Env/CEM21 cell fusion, luciferase | inhibition, % at 12.3 µM | actives 1.1% (n = 360,000) | AID 651610;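 active = mean replicate inhibition score of at least 50 and every replicate individually at or above 50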;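 note: 0% = plate neutral controls and 100% = maraviroc near 300 nM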
GSK3beta inhib = inhibitors of human GSK3beta kinase | actives 0.038% (n = 300,000) | AID 2097 | GST-GSK3beta kinase, ADP-Glo luminescence, 60 min; hits give low values | activity score (negative = inhibition), % at 10 µM;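 active = more than half of replicate wells score below -50%, meaning over 50% inhibition versus plate controls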;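 note: 0% = median DMSO wells and -100% = median GW8510 positive control wells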
Target sequence (P49841 whole entry, looked up): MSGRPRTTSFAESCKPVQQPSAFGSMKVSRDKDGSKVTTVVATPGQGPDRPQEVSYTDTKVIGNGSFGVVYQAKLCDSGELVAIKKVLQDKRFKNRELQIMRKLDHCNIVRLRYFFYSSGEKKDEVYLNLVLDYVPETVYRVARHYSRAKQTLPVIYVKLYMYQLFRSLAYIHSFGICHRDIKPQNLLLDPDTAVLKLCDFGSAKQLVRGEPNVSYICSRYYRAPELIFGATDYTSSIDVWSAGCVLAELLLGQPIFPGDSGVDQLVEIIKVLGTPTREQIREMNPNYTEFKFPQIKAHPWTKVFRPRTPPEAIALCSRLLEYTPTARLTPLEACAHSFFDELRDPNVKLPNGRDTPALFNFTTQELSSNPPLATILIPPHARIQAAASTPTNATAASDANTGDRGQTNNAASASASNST
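test system = GST-tagged human GSK3beta kinase, cell-free | reagent = 25 µM ATP with peptide substrate | dosing = one dose of 10 µM per compound | schedule = 60 min reaction, RT | detection = luminescent ADP-Glo measurement of ADP formed | control set = DMSO neutral wells and GW8510 at 20 µM as positive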
INS-1E GSIS act = GLuc luminescence reporter in INS-1E cells, primary screen for activators of glucose-dependent secretion of insulin | INS-1E GLuc reporter insulin secretion, 2-3 h | activation, % at 16.6 µM | actives 0.61% (n = 370,000);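 active = lowest replicate activation of at least 40%, so every replicate reaches that level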;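 note: 0% = median of neutral control wells and 100% = median of IBMX positive control wells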
STK33 kinase inh = blocks human STK33 kinase activity; Q9BYT3; purified STK33, MBP phosphorylation, ADP-Glo luminescence; inhibition, % at 10 µM; AID 2661; actives 0.073% (n = 320,000);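 active = inhibition at or above 25%, using the most active replicate where run in duplicate; inactive = inhibition below 25%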
CDK5 p35 inh = inhibitors of human CDK5/p35 kinase | Recombinant CDK5/p35, ADP-Glo luminescence, 60 min | AID 488839 | inhibition, % at 10 µM | actives 0.01% (n = 330,000) | Q00535+Q15078;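 active = highest replicate inhibition of at least 50% and at least 75% of replicates reaching 50%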;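 note: plate controls were DMSO neutral control for no effect and GW8510 at 10 µM for full effect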
GSK3A inh = inhibitors of human GSK-3 alpha kinase; ADP-Glo luminescence, 60 min; inhibition, % at 10 µM; actives 0.1% (n = 320,000); AID 2650;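 active = more than half of replicates show inhibition above 20%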;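 note: GST-tagged GSK-3 alpha with peptide substrate and 25 µM ATP; 0% = DMSO neutral wells and 100% = GW8510 positive control wells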
Numbers without * were called inactive; / = no result given; [ ] = another dose, or the depositor's remark. Only some compounds are listed: those with a hit (about 1.4% of all), similar ones and a draw of the others.

SMILES | HIV Env fusion | GSK3beta inhib | INS-1E GSIS act | STK33 kinase inh | CDK5 p35 inh | GSK3A inh
COc1ccc(Cl)cc1NC(=O)CN(C1CCCCC1)S(C)(=O)=O | 125* | -6 | / | -1 | -1 | -1
CCC(=O)Nc1ccc2c(c1)C(=O)N(C)C[C@H](OC)[C@@H](C)CN(C(=O)C1CCC1)[C@@H](C)CO2 | / | / | -11 | / | / | /
Cc1ccc(S(=O)(=O)CC(=O)c2cc3cccc(C)c3oc2=O)cc1 | 0 | -3 | 14 | -1 | -14 | 1
Cc1ccc(NC(=O)c2ccc(OCC3CCCO3)cc2)cc1Cl (configuration not stated) | 70* | / | -2 | / | / | /
COc1ccc(-c2cc3nc4ccccc4n3c(N)c2C#N)cc1 | -280 | 1 | 86* | 0 | 0 | 0
COc1cccc(C(=O)N2C[C@@H]3[C@H](c4ccccc42)[C@H](CO)N3Cc2cccnc2)c1 | / | / | -10 | / | / | /
Cc1ccc(-n2ncc3c(=O)n(CC(=O)Nc4cccc(Cl)c4)cnc32)cc1C | / | 2 | 257* | -3 | 1 | -2
O=C(NC1=C(NC2CCS(=O)(=O)C2)C(=O)c2ccccc2C1=O)c1ccccc1 (configuration not stated) | 57* | -9 | -32 | 0 | 1 | 1
CCCCCc1cc(=O)oc2c(C(CCN(CC)CC)c3cc(OC)c(OC)c(OC)c3)c(OC)cc(OC)c12 (configuration not stated) | -8 | -4 | 63* | 2 | 1 | 9
O=C(NC1CCCCC1)C1CCN(c2ncccn2)CC1 | 11 | -1 | -8 | 0 | 0 | 1
COC(=O)C[C@@H]1C=C[C@H](NC(=O)Cc2ccccn2)[C@@H](CO)O1 | 10 | / | 64* | / | / | /
COc1ccc(NC(=O)N(C)C[C@H]2Oc3c(NS(=O)(=O)c4cn(C)cn4)cccc3C(=O)N([C@@H](C)CO)C[C@H]2C)cc1 | -11[16.7 µM] | / | 17 | / | / | /
CCOC(=O)C1=C(COC(=O)c2ccc(C)s2)NC(=O)NC1C (configuration not stated) | / | 2 | 0 | 0 | 2 | 0
CC(C)C[C@H]1COCc2cn(nn2)CC[C@H](Cc2cccc(Cl)c2)C(=O)N1 | / | / | 7 | / | / | /
N#CCCn1cc(/C=C(\C#N)c2nc3ccccc3s2)c(-c2ccc(F)cc2)n1 | -72 | -2 | 50* | -2 | 1 | 0
O=C(c1ccc2ccccc2n1)N1CCN(S(=O)(=O)c2ccc(Cl)cc2)CC1 | 56* | / | / | -2 | 0 | 1
CC(C)NC(=O)Nc1ccc2c(c1)C(=O)N([C@@H](C)CO)C[C@H](C)[C@H](CN(C)C(=O)CCC(F)(F)F)OCCCC[C@H](C)O2 | -5[16.7 µM] | / | 7 | / | / | /
C[C@@H]1CN([C@@H](C)CO)C(=O)Cc2cc(NC(=O)C3CCCCC3)ccc2O[C@@H]1CN(C)Cc1ccc(C(=O)O)cc1 | -18[16.7 µM] | / | 17 | / | / | /
Cc1ccc(N2CC(C(=O)Nc3ncc([N+](=O)[O-])s3)CC2=O)cc1 (configuration not stated) | 12 | -22 | -27 | 0 | 1 | 51*
O=C(C[C@@H]1CC[C@@H](NS(=O)(=O)c2ccc(F)cc2)[C@H](CO)O1)N1CCc2ccccc2C1 | 18[16.7 µM] | / | -8 | / | / | /
O=C(c1cc(Br)c(Br)s1)N1CCOCC1 | 63* | 2 | 16 | -2 | 2 | 7
CCCn1nc(C(=O)NC2CCCC2)c2ccccc2c1=O | / | / | 58* | -4 | -10 | -1
C[C@H]1CN([C@@H](C)CO)C(=O)Cc2cc(NC(=O)CCCCCC(=O)Nc3ccccc3N)ccc2O[C@H]1CN(C)C(=O)Nc1cccc2ccccc12 | / | / | 5 | / | / | /
CN(Cc1ccc(OCC(O)CN(C)Cc2ccccc2)cc1)Cc1nccn1C (configuration not stated) | -13 | 1 | 47* | -1 | 5 | -2
O=C1Nc2ccc(Br)cc2/C1=N\N=C\C1=C(N2CCOCC2)C(=C/c2ccccc2)/CC1 | 11 | / | -16 | / | 1 | /
CO[C@@H]1CN(C)C(=O)c2cc(NC(=O)C3CCCC3)ccc2OC[C@H](C)N(C(=O)CC2CC2)C[C@H]1C | -8[16.7 µM] | / | -4 | / | / | /
COCC#Cc1cnc2c(c1)C(=O)N([C@H](C)CO)C[C@@H](C)[C@@H](CN(C)C(=O)c1cnccn1)O2 | -8[16.7 µM] | / | 29 | / | / | /
